Source: ChEMBL document CHEMBL1938334, “Quinoline tricyclic derivatives. Design, synthesis and evaluation of the antiviral activity of three new classes of RNA-dependent RNA polymerase inhibitors” (Bioorg Med Chem, 2011)

Assays:
[1] = test system: Human immunodeficiency virus 1; assay: Antiviral activity against HIV1 3B infected in human MT4 cells assessed as inhibition of virus-induced cytopathogenicity after 4 days by MTT assay; format: functional, organism-based; conditions: Human immunodeficiency virus 1, 3B, MT4, 96 h
Outline: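 MT-4 cells (1×10^4 per well) were infected with HIV-1 IIIB at 100 CCID50, m.o.i. 0.01, together with serial compound dilutions. Viability was read by MTT after 4 days at 37 °C. EC50 was taken by linear regression versus untreated controls. Mean of three determinations.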

Poliovirus 1 = assay: Antiviral activity against Human poliovirus 1 strain Sabin Chat infected in african green monkey Vero 76 cells assessed as virus-induced reduction of plaque formation after 2 days using crystal violet staining; format: functional, cell-based; conditions: Enterovirus C, 48 h
[2] = Cytotoxicity against MDBK cells after 48 to 96 hrs by MTT assay; format: cell-based, Bos taurus; conditions: cattle
Outline: (§1)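 MDBK seeded at 6×10^5 and BHK at 1×10^6 cells/mL in MEM-Earle's with L-glutamine, 1 mM pyruvate, kanamycin, plus 10% horse serum (MDBK) or 10% FBS (BHK). Cells were grown at 37 °C, 5% CO2 with serial compound dilutions (DMSO stocks diluted in medium). Viability by MTT after 48–96 h. CC50 was taken by linear regression versus untreated controls; three independent determinations.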

[3] = Antiviral activity against Bovine viral diarrhea virus 1-NADL infected in MDBK cells assessed as inhibition of virus-induced cytopathogenicity after 3 to 4 days by MTT assay; format: functional, cell-based; conditions: Bovine viral diarrhea virus isolates and strains
Outline: (§2)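 Host cells were seeded in 96-well plates at 3×10^4 cells/well (MDBK) or 5×10^4 cells/well (BHK-21) and grown to confluent monolayers overnight. They were infected at m.o.i. 0.01 in maintenance MEM with 0.5% inactivated FBS. Serial compound dilutions were added after 1 h. Viability was read by MTT after 3–4 days at 37 °C. EC50 was taken by linear regression against untreated controls. Mean of three determinations.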

[4] = Antiviral activity against Vaccinia virus Lister Elstree infected in african green monkey Vero 76 cells assessed as reduction of virus-induced plaque formation after 3 days using crystal violet staining; format: functional, cell-based; conditions: 72 h
[5] = Cytotoxicity against human MT4 cells after 96 hrs by MTT assay; format: cell-based
Outline: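 Exponentially growing MT-4 cells seeded at 1×10^5 cells/mL in RPMI-1640 with 10% FBS, penicillin and streptomycin. Incubated with serial compound dilutions at 37 °C, 5% CO2 for 96 h; viability by MTT. CC50 by linear regression relative to untreated controls; mean of three independent determinations.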

Human orthopneumovirus = assay: Antiviral activity against Human respiratory syncytial virus A2 infected in african green monkey Vero 76 cells assessed as reduction of virus-induced plaque formation after 5 days using crystal violet staining; format: functional, organism-based; conditions: 120 h
[6] = test system: Vesicular stomatitis Indiana virus; assay: Antiviral activity against clinical isolate Vesicular stomatitis Indiana virus infected in african green monkey Vero 76 cells assessed as reduction of virus-induced plaque formation after 2 days using crystal violet staining; format: functional, organism-based; conditions: 48 h
Coxsackievirus B5 = assay: Antiviral activity against Human coxsackievirus B5 Ohio-1 infected in african green monkey Vero 76 cells assessed as reduction of virus-induced plaque formation after 3 days using crystal violet staining; format: functional, organism-based; conditions: Enterovirus B, Ohio-1, Vero, 72 h
Yellow fever virus = assay: Antiviral activity against Yellow fever virus 17D Stamaril Pasteur J07B01 infected in hamster BHK21 cells assessed as inhibition of virus-induced cytopathogenicity after 3 to 4 days by MTT assay; format: functional, cell-based; conditions: Stamaril Pasteur J07B01, BHK-21; outline: as §2
[7] = Cytotoxicity against BHK21 cells after 48 to 96 hrs by MTT assay; format: cell-based, Mesocricetus auratus, BHK-21; conditions: hamster; outline: as §1
Reovirus sp. = assay: Antiviral activity against Reovirus type-1 3651 infected in hamster BHK21 cells assessed as inhibition of virus-induced cytopathogenicity after 3 to 4 days by MTT assay; format: functional, organism-based; conditions: Reovirus sp., 3651, BHK-21; outline: as §2
[8] = Cytotoxicity against african green monkey Vero 76 cells after 48 to 96 hrs by crystal violet staining; format: cell-based; conditions: chlorocebus sabaeus
Outline: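 Vero-76 cells were seeded at 4×10^5 cells/mL in D-MEM with L-glutamine, kanamycin and 10% FBS, then exposed to serial compound dilutions at 37 °C, 5% CO2 for 48–96 h. Viability was read by crystal violet staining. 50% cytotoxic concentration by linear regression relative to untreated controls; mean of three independent determinations.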

Human alphaherpesvirus 1 = assay: Antiviral activity against Human herpesvirus 1 strain KOS infected in african green monkey Vero 76 cells assessed as reduction of virus-induced plaque formation after 3 days using crystal violet staining; format: functional, organism-based; conditions: Human alphaherpesvirus 1, KOS, 72 h
CCRF-SB = assay: Cytotoxicity against human CCRF-SB cells after 96 hrs by MTT assay; format: functional
Outline: (§3)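 Cells were seeded at 1×10^5 cells/mL: leukaemia/lymphoma lines in RPMI-1640, solid tumour and fibroblast lines in specific media, all with 10% FCS. Serial compound dilutions were applied for 96 h at 37 °C, 5% CO2, under conditions allowing controls at least three rounds of multiplication. Viability was read by MTT. CC50 by linear regression. Mean of three determinations.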

HepG2 = assay: Cytotoxicity against human HepG2 cells after 96 hrs by MTT assay; format: functional; conditions: HepG2, 96 h; outline: as §3
CCRF-CEM = assay: Cytotoxicity against human CCRF-CEM cells after 96 hrs by MTT assay; format: functional; outline: as §3
MCF7 = assay: Cytotoxicity against human MCF7 cells after 96 hrs by MTT assay; format: functional; conditions: MCF7, 96 h; outline: as §3
[9] = Inhibition of HCV1b BK 6xHis-tagged recombinant NS5B Cdelta 21 RNA dependent RNA polymerase expressed in Escherichia coli (DE3) using GTP as substrate preincubated for 30 mins before substrate addition measured after 120 mins by fluorescence assay; parameters: species or system Hepatitis C virus (isolate BK)
Outline: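 His-tagged NS5B (BVDV C-terminal Δ24; HCV1b Δ21) from E. coli Rosetta 2(DE3)pLysS, Ni-NTA purified, 500–600 ng per 20 μL. The template was poly(rC) 10 μg/mL and the primer oligo(rG)12 0.1 μg/mL, with GTP 80 μM. Buffer: 20 mM Tris pH 7.0, 0.5 mM MnCl2 or 5 mM MgCl2, 5% DMSO. Enzyme/drug 30 min at RT, then GTP added; 120 min at 37 °C (BVDV) or 25 °C (HCV). Read-out was dsRNA dye fluorescence (ex 480/em 520). IC50 from dose–response fits.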

[10] = Inhibition of Bovine viral diarrhea virus 1-NADL recombinant NS5B Cdelta 21 RNA dependent RNA polymerase expressed in Escherichia coli (DE3) using GTP as substrate preincubated for 30 mins before substrate addition measured after 120 mins by fluorescence assay
[11] = Cytotoxicity against human CRL7065 cells after 96 hrs by MTT assay; format: cell-based, CRL-7065
Outline: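 Foreskin fibroblasts seeded at 1×10^5 cells/mL in specific medium with 10% FCS and antibiotics; serial compound dilutions, 37 °C, 5% CO2, 96 h, under conditions allowing untreated controls at least three rounds of multiplication. MTT read-out; concentration reducing proliferation by 50% by linear regression versus untreated controls; three independent determinations.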

SK-MES-1 = assay: Cytotoxicity against human SKMES1 cells after 96 hrs by MTT assay; format: functional; conditions: SK-MES-1, 96 h; outline: as §3
DU-145 = assay: Cytotoxicity against human DU145 cells after 96 hrs by MTT assay; format: functional; conditions: DU-145, 96 h; outline: as §3
SK-MEL-28 = assay: Cytotoxicity against human SK-MEL-28 cells after 96 hrs by MTT assay; format: functional; conditions: SK-MEL-28, 96 h; outline: as §3
Hepatitis C virus = assay: Antiviral activity against HCV1b infected in human GS4.1 cells assessed as inhibition of virus-induced cytopathogenicity by measuring viral NS4A protein level after 72 hrs by ELISA; format: functional, organism-based, Hepacivirus hominis; conditions: genotype 1b
Outline: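 GS4.1 cells are Huh-7 cells carrying a genotype 1b subgenomic replicon, kept in 0.5 mg/mL G418. They were seeded at 7.5×10^3 cells/well with two-fold serial dilutions of compound (top 75 μM) and incubated 72 h at 37 °C. Huh-7 cells without the replicon served as negative control. NS4A was measured by cell ELISA with anti-NS4A mAb A-236, peroxidase and o-phenylenediamine, A492. EC50 came from four-parameter sigmoidal fit.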

[12] = Cytotoxicity against human GS4.1 cells; format: cell-based
Outline: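 Huh-7 cells carrying HCV genotype 1b subgenomic replicon, grown in D-MEM/10% FBS with 0.5 mg/mL G418. Seeded at 7.5×10^3 cells/well with two-fold serial dilutions (top 75 μM), incubated 72 h at 37 °C. Viability by MTS-type Cell Titer 96 Aqueous One reagent; CC50 from % cytotoxicity versus concentration curves.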

| SMILES | EC50 [1] [µM] | EC50 (Poliovirus 1) [µM] | CC50 [2] [µM] | EC50 [3] [µM] | EC50 [4] [µM] | CC50 at 96 h [5] [µM] | EC50 (Human orthopneumovirus) [µM] | EC50 [6] [µM] | EC50 (Coxsackievirus B5) [µM] | EC50 (Yellow fever virus) [µM] | CC50 [7] [µM] | EC50 (Reovirus sp.) [µM] | CC50 [8] [µM] | EC50 (Human alphaherpesvirus 1) [µM] | further results |
| --- | --- | --- | --- | --- | --- | --- | --- | --- | --- | --- | --- | --- | --- | --- | --- |
| CC(C)c1nc2c(Cl)c3ncccc3cc2[nH]c1=O | > 100 | > 100 | > 100 | 100 | > 100 | 100 | > 100 | > 100 | > 100 | > 100 | > 100 | > 100 | > 100 | > 100 |  |
| CCOC(=O)C(C)c1nc2c(Cl)c3ncccc3cc2[nH]c1=O (centres undefined) | > 11 | > 100 | > 100 | 10 | > 100 | 11 | 62 | > 100 | > 100 | 50 | 75 | > 75 | > 100 | > 100 |  |
| O=c1[nH]c2cc3cccnc3c(Cl)c2nc1-c1ccccc1 | > 22 | > 100 | > 100 | 11 | > 100 | 22 | 12 | > 100 | > 100 | > 100 | > 100 | > 100 | > 100 | > 100 | CC50 (CCRF-SB): 19 µM; CC50 (HepG2): 8 µM; CC50 (CCRF-CEM): 16 µM; CC50 (MCF7): 7.6 µM; IC50 [9]: > 10 µM; IC50 [10]: 1000 nM; CC50 at 96 h [11]: 16 µM; CC50 (SK-MES-1): 8 µM; CC50 (DU-145): 7.4 µM; CC50 (SK-MEL-28): 5.6 µM; EC50 (Hepatitis C virus): > 11 µM; CC50 [12]: 11 µM |
